Measured values collected from several papers.
Lines come from different studies, so protocols differ.
Target: Calcium/calmodulin-dependent protein kinase kinase 2 (CAMKK2, Homo sapiens, UniProt Q96RR4)

C=CC(=O)N1CCC(C(=O)NCC(=O)N2CCN(c3nc(-c4cnc(N)nc4C(F)F)nc(N4CCOCC4)n3)CC2)CC1  remaining binding (binding, competition with immobilised ligand; 1 µM): 95%
CCN1CCN(Cc2ccc(C(=O)Nc3ccc(C)c(Oc4ccc5c(c4)CC(=O)N5)c3)cc2C(F)(F)F)CC1  remaining binding (binding, competition with immobilised ligand; 1 µM): 96%
O=C(Nc1c[nH]nc1C(=O)NC1CCNCC1)c1cc(F)cc(F)c1  remaining binding (binding, competition with immobilised ligand; 1 µM): 91%
CC(C)CC(=O)N1CCc2nc(-c3ccc(Br)cc3)nc(N(C)Cc3ccccc3)c2C1  remaining binding (cell-free assay, competition with immobilised ligand; 0.1 µM): 100%
CN(c1nccc(-c2cnn3ncccc23)n1)C1CC1  remaining binding (binding; 1 µM): 100%
O=C(c1ccc(Nc2ncc(Cl)c(-c3ccc(Cl)s3)n2)cc1)N1CCC(N2CCCC2)CC1  remaining binding (binding, competition with immobilised ligand; 1 µM): 65%
CCC(=N\O)/C(C)=C/c1ccc(F)cc1  remaining binding (cell-free assay, competition with immobilised ligand; 1 µM): 98%
CN(C)c1nccc(-c2cnn3ncccc23)n1  remaining binding (binding; 1 µM): 82%
N#Cc1ccc(Nc2ccc3[nH]c(=O)[nH]c3c2)c(Cl)c1  remaining binding (cell-free assay, competition with immobilised ligand; 1 µM): 91%
COc1cnc(Nc2cccc(S(N)(=O)=O)c2)nc1N1CCN(c2ccccc2)CC1  remaining binding (binding, competition with immobilised ligand; 1 µM): 92%
COc1cccc(CNC(=O)c2nc3scc(COCc4ccc(C(=O)O)cc4)c3c(=O)[nH]2)c1  remaining binding (cell-free assay, competition with immobilised ligand; 1 µM): 100%
Cc1cnc(Nc2ccc(C(=O)N3CCC(N4CCCC4)CC3)cc2)nc1-c1cc2ccccc2s1  remaining binding (binding, competition with immobilised ligand; 1 µM): 81%
CN(CCCC(F)(F)F)c1nccc(-c2cnn3ncccc23)n1  remaining binding (binding; 1 µM): 100%
Cc1cc(NC(=O)c2cccc(S(F)(F)(F)(F)F)c2)cc(-n2ccn3nc(-c4cccnc4)cc23)c1  remaining binding (cell-free assay, competition with immobilised ligand; 1 µM): 99.6%
N[C@H]1CCN(c2nccc(-c3cnn4ncccc34)n2)C1  remaining binding (binding; 1 µM): 100%
Nc1ncc2c(n1)-c1c([nH]c3ccc(C#CC4CC4)cc13)CCCC2  remaining binding (binding, competition with immobilised ligand; 1 µM): 94%
C[C@@H]1CCN(c2nccc(-c3cnn4ncccc34)n2)C1  remaining binding (binding; 1 µM): 72%
CC1=C(C#N)C(c2ccc3c(c2)c(NC(=O)c2ccccc2C)nn3C)C(C#N)=C(C)N1  remaining binding (cell-free assay, competition with immobilised ligand; 1 µM): 100%
COc1ccnn2ncc(-c3ccnc(N(C)C)n3)c12  remaining binding (binding; 1 µM): 80%
C[C@@H](c1ccc(-n2cnc3c(N)ncnc32)cc1)N1CCc2nn(C)c(Cc3ccccc3)c2C1=O  remaining binding (binding, competition with immobilised ligand; 0.1 µM): 94%
